ADAM17 inh – inhibitors of human ADAM17 | P78536 | recombinant ADAM17, EDANS/DABCYL FRET peptide cleavage | inhibition, % at 6.95 µM | 0.83% of 370,000 active | AID 720648;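 active = inhibition above the mean of compounds lying between control limits plus 3 SD, set per campaign, cut at about 8.5% in these data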
Target sequence (P78536 215-824 limits assumed): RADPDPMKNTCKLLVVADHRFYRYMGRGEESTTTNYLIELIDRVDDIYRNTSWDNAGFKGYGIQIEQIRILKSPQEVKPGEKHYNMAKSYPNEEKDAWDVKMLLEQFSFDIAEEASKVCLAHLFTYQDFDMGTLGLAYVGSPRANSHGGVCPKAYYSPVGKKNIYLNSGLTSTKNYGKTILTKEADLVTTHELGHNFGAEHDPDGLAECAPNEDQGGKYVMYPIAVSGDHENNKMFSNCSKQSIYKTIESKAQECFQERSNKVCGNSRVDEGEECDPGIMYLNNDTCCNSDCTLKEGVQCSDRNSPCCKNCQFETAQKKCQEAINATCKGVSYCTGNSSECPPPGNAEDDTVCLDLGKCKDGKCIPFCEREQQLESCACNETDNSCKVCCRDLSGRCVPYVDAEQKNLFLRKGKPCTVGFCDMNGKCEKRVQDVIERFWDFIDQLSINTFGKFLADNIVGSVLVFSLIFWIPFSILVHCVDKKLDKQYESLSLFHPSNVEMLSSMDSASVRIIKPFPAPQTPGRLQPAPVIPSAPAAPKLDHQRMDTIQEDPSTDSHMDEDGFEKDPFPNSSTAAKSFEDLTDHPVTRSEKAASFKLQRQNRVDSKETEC
FAS-TE inh – inhibitors of human fatty acid synthase thioesterase domain | P49327 | recombinant FAS-TE, OMFH fluorogenic substrate, fluorescence endpoint | inhibition, % at 15 µM | 0.67% of 360,000 active | AID 602261;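 active = compounds whose normalised, plate-corrected inhibition of enzyme fluorescence in the single-dose primary screen is 50% or more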
ADAM10 inh – ADAM10 inhibition, QFRET primary screen; inhibition, % at 7 µM; 0.62% of 370,000 active; recombinant ADAM10, EDANS/DABCYL FRET peptide cleavage, 3 h; O14672;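 active = inhibition above a per-campaign cutoff equal to the mean of compounds falling between control-based bounds plus 3 SD, cut at about 20% in these data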
CendR NRP1 mod – alters CendR peptide binding to human NRP-1. FAM-RPARPAR peptide binding to NRP-1, fluorescence polarization. inhibition, % at 25 µM. 0.85% of 360,000 active;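 active = inhibition or corrected inhibition above about 18%, plus a signal ratio from 0.5 to 1.5, limit read from the data, passing the limit was not always enough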
Arr AP2 block – human beta-arrestin and AP2 interaction inhibition; 0.31% of 340,000 active; AID 504490; FITC-arrestin peptide / GST-AP2 beads, flow cytometry; AP2 beta2 appendage carries R879A mutation; inhibition, % at 10 µM;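 active = inhibition above a set limit, near 3 SD of compounds lacking own fluorescence, cut at about 54% in these data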
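System: GST-tagged AP2 beta2-adaptin appendage (R879A) on 4 µm glutathione beads / Reagent: FITC-arrestin peptide, 50 nM / Detection: HyperCyt-sampled flow cytometry, FL1 channel, ex 488/em 535 nm / Timing: 12 min plus 1 h, RT / Buffer or medium: PBS plus Tween 20 (0.05%) and BSA (0.1%)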
CaV13 ICDI inh – Primary screen for inhibitors of IQ motif and Ca2+-dependent inactivation inhibitor domain binding in CACNA1D, Förster resonance energy transfer in living cells, …; HEK cells, CFP/YFP FRET ICDI-IQ, plate reader, 10 min; percent FRET-ratio fall versus neutral wells; 0.098% of 340,000 active; inhibition, % at 12.3 µM; AID 743397;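 active = mean replicate inhibition of at least 30% and at least 1% of replicates passing that level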
ADAM10 counter – inhibits human ADAM10 in ADAM17 exosite counter-screen | shares compounds with ADAM17 inh | recombinant ADAM10, EDANS/DABCYL FRET peptide cleavage, 3 h | inhibition, % at 6.95 µM | 47% of 2,900 active;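 active = mean inhibition over the triplicate runs exceeds the activity threshold set in the earlier primary screen, cut at about 20% in these data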
ADAM17 confirm – confirmation of inhibitors of human ADAM17; shares compounds with ADAM17 inh; recombinant ADAM17, EDANS/DABCYL QFRET peptide cleavage; inhibition, % at 6.95 µM; 65% of 2,900 active;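 active = mean inhibition across replicates above the hit cutoff set in the primary screen, cut at about 8.5% in these data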
Large screens that a line does not name were inactive (follow-up assays come after a bar, where shown). Rows were chosen to be rich in hits. Some 2.9% of all compounds tested hit in one or more screens of this group.

CCOC(=O)Cc1csc(NC(=O)c2cc(C)c(C)s2)n1	ADAM17 inh 11 | ADAM10 counter inactive | ADAM17 confirm 8.9
N#Cc1ccc(S(=O)(=O)N2CCCc3nc(-c4ccc(Br)cc4)ccc32)cc1	none (no result: FAS-TE inh, CendR NRP1 mod, Arr AP2 block)
Cc1occc1-c1nnc(SCC(=O)Nc2ccncc2)n1-c1ccccc1	none (no result: FAS-TE inh, CendR NRP1 mod, Arr AP2 block, CaV13 ICDI inh)
O=C1CCN(CCc2ccccc2)CCN1[C@H](COc1ccccc1)Cc1ccccc1	none
Cc1ccc(S(=O)(=O)N2CCN(c3ccc(C(F)(F)F)cc3[N+](=O)[O-])CC2)cc1	ADAM17 inh 10 | ADAM10 counter 22 | ADAM17 confirm 11
COc1ccc(CNC(=O)C[C@@H]2C[C@H]3c4cc(NC(=O)NC5CCCC5)ccc4O[C@H]3[C@H](CO)O2)cc1	ADAM17 inh 9.1 (no result: Arr AP2 block) | ADAM10 counter inactive | ADAM17 confirm inactive
COc1cc(CCCN2CCNC[C@H]2Cc2cccc3ccccc23)cc(OC)c1OC	none
Cc1ccc(S(=O)(=O)N2c3ccccc3CC2C)cc1 (centres undefined)	none
O=C(NCC1CCCO1)c1cnn2c1NC(c1ccccc1)CC2C(F)(F)F (centres undefined)	ADAM17 inh 11 (no result: CaV13 ICDI inh) | ADAM10 counter inactive | ADAM17 confirm inactive
CN(CCc1ccccc1)C(=O)c1cccc(NC(=O)Cc2cccc(NC(=O)C3CCCN(C(=O)C4CCCC4)C3)c2)c1 (centres undefined)	none
Cc1cc(C(=O)COC(=O)CC2Sc3ccccc3NC2=O)c(C)n1-c1ccc(Br)cc1 (centres undefined)	ADAM17 inh 8.8 | ADAM10 counter inactive | ADAM17 confirm inactive
O=S(=O)(c1ccc2nc(Cc3ccccc3)[nH]c2c1)N1CCOCC1	ADAM17 inh 8.8 (no result: CaV13 ICDI inh) | ADAM10 counter inactive | ADAM17 confirm inactive
O=C1C(Cc2ccccc2)NC(=S)N1c1ccccc1 (centres undefined)	ADAM17 inh 10 | ADAM10 counter inactive | ADAM17 confirm inactive
CCn1c(C)c(C(C)=O)c(N2CCN(c3ccccc3)CC2)nc1=S	none (no result: CaV13 ICDI inh)
CCOC(=O)c1cccc(NC(=O)COc2nsnc2N2CCOCC2)c1	none
C[C@@H]1CN([C@H](C)CO)S(=O)(=O)c2ccc(Br)cc2O[C@@H]1CN(C)Cc1ccc(C(=O)O)cc1	none (no result: Arr AP2 block)
O=C(NNC(=O)C1CCN(C(=O)Nc2ccccc2)CC1)c1ccc([N+](=O)[O-])cc1	none
O=C(Nc1nc(-c2ccccc2)cs1)c1ccc(S(=O)(=O)N2CCc3ccccc32)cc1	ADAM17 inh 9.7 | ADAM10 counter inactive | ADAM17 confirm 9.7
COC(=O)[C@]12C[C@H](CC(=O)N3CCCC3)C(=O)N(Cc3ccc4c(c3)OCO4)C1=C[C@H](C(C)(C)C)O[C@@H]2C	none (no result: FAS-TE inh, CendR NRP1 mod, Arr AP2 block)
Cc1nc(SCC(=O)NCC2CCCO2)c2c(C)c(C)sc2n1 (centres undefined)	none
CC(=O)Nc1cc(ON=C(C)C)cc([N+](=O)[O-])c1	none
Cc1ccc(NC(=O)CN2C(=O)NC(Cc3c[nH]c4ccccc34)C2=O)cc1S(=O)(=O)N1CCCCC1 (centres undefined)	ADAM17 inh 11 (no result: Arr AP2 block) | ADAM10 counter 22 | ADAM17 confirm 14
CCN(CC)S(=O)(=O)c1cc(NC(=O)C(C)N2CCc3ccccc32)ccc1C (centres undefined)	ADAM17 inh 10 | ADAM10 counter inactive | ADAM17 confirm inactive
CC(=O)c1cccc(NC(=O)COC(=O)CCC(=O)c2ccc(F)cc2)c1	ADAM17 inh 8.9 | ADAM10 counter inactive | ADAM17 confirm inactive
O=C(CC(NC(=O)OCc1ccccc1)C(=O)O)OCc1ccccc1 (centres undefined)	none
C[C@H](CO)N1C[C@H](C)[C@@H](CN(C)Cc2ccc3c(c2)OCO3)Oc2cc(Br)ccc2S1(=O)=O	ADAM17 inh 8.9 (no result: Arr AP2 block, CaV13 ICDI inh) | ADAM10 counter 25 | ADAM17 confirm 14
COc1ccc(CCN2C(=O)CCC3=C2CCCC3=O)cc1OC	none (no result: ADAM17 inh, ADAM10 inh, Arr AP2 block, CaV13 ICDI inh)
ON=C(c1ccccc1)c1ccc2c3c(cccc13)CC2	ADAM17 inh 12 (no result: Arr AP2 block) | ADAM10 counter 20 | ADAM17 confirm 9.0
O=C(N/N=C/c1cccnc1)c1ccc([N+](=O)[O-])cc1	ADAM17 inh 8.9 | ADAM10 counter inactive | ADAM17 confirm 9.0
COc1cc(C(=O)NC2CCCCN(C)C2=O)cc(OC)c1OC (centres undefined)	none (no result: FAS-TE inh, CendR NRP1 mod, Arr AP2 block, CaV13 ICDI inh)
Cc1ccc(S(=O)(=O)/N=C2/NC(=O)/C(=C/c3cc([N+](=O)[O-])ccc3O)S2)cc1	ADAM17 inh 8.6 | ADAM10 counter inactive | ADAM17 confirm inactive
Cc1cc(Cn2nnc(-c3ccc(Br)cc3)n2)cc(C)c1O	ADAM17 inh 11 | ADAM10 counter inactive | ADAM17 confirm inactive
O=C(Nc1nnc([C@@H]2C[C@H](O)[C@@H](CO)O2)s1)Nc1ccc(F)cc1F	ADAM17 inh 10 (no result: Arr AP2 block) | ADAM10 counter inactive | ADAM17 confirm inactive
COc1ccc(CN(C)C(=O)c2cc(-c3ccccc3)nc3ccc(C)cc23)c(OC)c1	ADAM17 inh 12 (no result: Arr AP2 block) | ADAM10 counter inactive | ADAM17 confirm inactive
O=C(CC1Sc2ccccc2NC1=O)OCC(=O)N1CCc2ccccc21 (centres undefined)	ADAM17 inh 9.2 | ADAM10 counter inactive | ADAM17 confirm inactive
Cc1cc(Oc2ccccc2)nc(SCC(=O)Nc2ccc(Cl)c(Cl)c2)n1	ADAM17 inh 14 | ADAM10 counter inactive | ADAM17 confirm 12
Cc1ccccc1OCC(=O)Nc1ccc(C)c(S(=O)(=O)N2CCCCCC2)c1	ADAM17 inh 8.7 | ADAM10 counter 26 | ADAM17 confirm 13
Cc1ccc(C)c(OCCC(=O)OCC(=O)Nc2cccc(S(=O)(=O)N3CCCC3)c2)c1	ADAM17 inh 8.8 | ADAM10 counter 25 | ADAM17 confirm 13
Cn1c(CNC(=O)c2ccccc2F)nnc1SCC(=O)NCc1ccccc1	none
CCCCCCn1cc(CN2CC(N3CCSCC3)CS2(=O)=O)nn1 (centres undefined)	none (no result: Arr AP2 block)
CCN1CCN(c2oc(COc3ccc(Cl)cc3)nc2C#N)CC1	none
CCOCCCn1c(SC(C(=O)Nc2cc(C)ccc2C)c2ccccc2)nnc1-c1ccc(Cl)cc1 (centres undefined)	ADAM17 inh 9.9 | ADAM10 counter inactive | ADAM17 confirm inactive
O=[N+]([O-])c1ccc(N/N=C/c2c[nH]c3ccccc23)cc1	ADAM17 inh 9.6 | ADAM10 counter inactive | ADAM17 confirm inactive
Cc1cc(F)cc(-c2cc(C(=O)NCc3cccc(Cl)c3)[nH]n2)c1	ADAM17 inh 9.1 (no result: Arr AP2 block) | ADAM10 counter inactive | ADAM17 confirm inactive
